ChEMBL document CHEMBL4834426, “Antimalarial Benzimidazole Derivatives Incorporating Phenolic Mannich Base Side Chains Inhibit Microtubule and Hemozoin Formation: Structure-Activity Relationship and In Vivo Oral Efficacy Studies” (J Med Chem, 2021)
Values after ≈ are worked out from the molar mass of the structure shown. Active and inactive are the calls of the source. No cut-off for these calls is given here.

How the values were obtained:
Plasmodium falciparum [1] = experiment: Antimalarial activity against asexual blood stage drug-sensitive Plasmodium falciparum NF54 infected in erythrocytes assessed as reduction in parasitemia incubated up to 72 hrs by [3H]hypoxanthine incorporation assay; format: functional, organism-based
Outline: (§1)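 [³H]-Hypoxanthine incorporation assay (modified) on asexual blood-stage P. falciparum in vitro. IC₅₀ values are means of ≥2 independent experiments.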

Plasmodium falciparum [2] = experiment: Antimalarial activity against asexual blood stage multi drug-resistant Plasmodium falciparum K1 infected in erythrocytes assessed as reduction in parasitemia incubated up to 72 hrs by [3H]hypoxanthine incorporation assay; format: functional, organism-based; outline: as §1
[3] = Resistance index, ratio of IC50 for antimalarial activity against asexual blood stage multi drug-resistant Plasmodium falciparum K1 to IC50 for antimalarial activity against asexual blood stage drug-sensitive Plasmodium falciparum NF54; format: functional
Outline: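 Resistance index is IC₅₀(K1)/IC₅₀(NF54). Both IC₅₀s came from the [³H]-hypoxanthine incorporation assay, as means of ≥2 independent experiments.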

Plasmodium falciparum [4] = experiment: Antiplasmodial activity against […] Plasmodium falciparum NF54 early gametocytes transfected with GFP-Luc […] at 5 uM incubated for 48 hrs by microscopy based luciferase reporter gene assay relative to control; format: functional
Outline: (§2)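 NF54-Pfs16-GFP-Luc gametocytes, assays set up day 5 (early, stage II/III) or day 10 (late, stage IV/V). Culture at 2−3% gametocytemia, 1.5% hematocrit, 48 h drug exposure at 37 °C under 90% N₂/5% O₂/5% CO₂. Lysates mixed with luciferin; bioluminescence read with 10 s integration. Dual-point: one biological repeat in technical triplicate. Methylene blue (5 μM) reference.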

Plasmodium falciparum [5] = experiment: Antiplasmodial activity against […] Plasmodium falciparum NF54 early gametocytes transfected with GFP-Luc […] at 1 uM incubated for 48 hrs by microscopy based luciferase reporter gene assay relative to control; format: functional; outline: as §2
Plasmodium falciparum [6] = experiment: Antiplasmodial activity against […] Plasmodium falciparum NF54 late gametocytes transfected with GFP-Luc […] at 5 uM incubated for 48 hrs by microscopy based luciferase reporter gene assay relative to control; format: functional; outline: as §2
Plasmodium falciparum [7] = experiment: Antiplasmodial activity against […] Plasmodium falciparum NF54 late gametocytes transfected with GFP-Luc […] at 1 uM incubated for 48 hrs by microscopy based luciferase reporter gene assay relative to control; format: functional; outline: as §2
CHO = experiment: Cytotoxicity against CHO cells assessed as inhibition of cell viability by MTT assay; format: cell-based; details: Cricetulus griseus
[8] = Selectivity index, ratio of IC50 for Cytotoxicity against CHO cells assessed as inhibition of cell viability by MTT assay to IC50 for antimalarial activity against asexual blood stage Plasmodium falciparum NF54 assessed as reduction in parasitemia incubated up to 72 hrs by [3H]hypoxanthine incorporation assay; format: toxicity, cell-based; details: hamster, read-out: Selectivity Index
Outline: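 Selectivity index is IC₅₀(CHO)/IC₅₀(NF54). […] IC₅₀ came from nonlinear dose-response fitting. Parasite IC₅₀ came from the [³H]-hypoxanthine assay.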

[9] = Metabolic stability in mouse liver microsomes assessed as compound remaining at 1 uM incubated for 30 mins by LC-MS/MS analysis; format: ADME, Microsome; details: read-out: Stabilty
Outline: (§3)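 Single-point design: 1 μM compound with 0.4 mg/mL liver microsomes in 0.1 M phosphate buffer pH 7.4 for 30 min. Quenched with ice-cold acetonitrile containing carbamazepine internal standard, centrifuged, analyzed by LC−MS/MS. Percent remaining from internal-standard-corrected peak areas at 30 min versus 0 min. Propranolol, midazolam and MMV390048 as controls.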

[10] = Metabolic stability in rat liver microsomes assessed as compound remaining at 1 uM incubated for 30 mins by LC-MS/MS analysis; format: ADME, Microsome; details: read-out: Stabilty; outline: as §3
[11] = Metabolic stability in human liver microsomes assessed as compound remaining at 1 uM incubated for 30 mins by LC-MS/MS analysis; format: ADME, Microsome; details: read-out: Stabilty; outline: as §3
[12] = Kinetic solubility of the compound in pH 6.5 incubated for 24 hrs by HPLC-DAD analysis; format: physicochemical; details: buffer, read-out: Kinetic_solubility
Outline: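 Miniaturized shake-flask method. 10 mM DMSO stock dried down, phosphate buffer pH 6.5 added, shaken 24 h at 25 °C. Centrifuged 3500g for 15 min; supernatant analyzed by HPLC-DAD against 10−220 μM DMSO calibration curve. Reserpine, hydrocortisone and MMV390048 as controls.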

Plasmodium berghei = experiment: Antimalarial activity against GFP-transfected Plasmodium berghei ANKA infected in NMRI mouse model assessed as reduction in parasitemia at 50 mg/kg, po dosed 4 times relative to control; format: functional; parameters: scale not given: the % may be the effect or the level left
Outline: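 Mice (n = 3) infected with GFP-transfected P. berghei ANKA. Compound in 70% Tween-80/30% ethanol, diluted 10-fold in water, given orally at 4, 24, 48 and 72 h post-infection. Blood taken day 4 (96 h); parasitemia by flow cytometry, detection limit 0.1%. Activity = difference in mean % parasitemia between control and treated, as % of control.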

Hemozoin [13] = experiment: Inhibition of Beta-hematin in early ring stage Plasmodium falciparum parasitized red blood cells assessed as hemozoin formation formation after 32 hrs by Giemsa staining based haemocytometric counting method
Hemozoin [14] = experiment: Inhibition of beta-hematin formation […] incubated for 5 hrs by NP40 detergent-mediated assay
Outline: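 Cell-free β-hematin formation assay in NP-40 (305.5 μM) lipid-mimic medium. Compounds from 20 mM stock serially diluted across wells, in duplicate. Hematin suspended in 1 M acetate buffer pH 4.8; plates incubated ~5 h at 37 °C. Then pyridine solution (with HEPES pH 7.4) and acetone added; absorbance at 405 nm. IC₅₀ by curve fit.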

[15] = tested on: Plasmodium falciparum NF54; experiment: Inhibition of tubulin polymerization in asexual blood stage Plasmodium falciparum NF54 at 600 nM incubated for 24 hrs by tubulin tracker Oregon Green staining method
Outline: (§4)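 Treatment at 600 nM for asexual parasites (~1% parasitemia, 5% hematocrit, sorbitol-synchronized rings) or 2400 nM for early gametocytes (~2% gametocytemia, 2% hematocrit, 20% I/60% II/20% III). 24 h at 37 °C, 90% N₂/5% CO₂/5% O₂, DMSO <0.1%. Stained with 250 nM Tubulin Tracker Oregon Green 488 for 30 min and Hoechst (100 nM) for 10 min. PBS-washed, imaged live by confocal microscopy. Colchicine (20 μM) positive control.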

[16] = tested on: Plasmodium falciparum NF54; experiment: Inhibition of tubulin polymerization in asexual stage (I) Plasmodium falciparum NF54 early gametocytes at 2400 nM incubated for 24 hrs by tubulin tracker Oregon Green staining method; outline: as §4
[17] = tested on: Plasmodium falciparum NF54; experiment: Inhibition of tubulin polymerization in asexual stage (II) Plasmodium falciparum NF54 early gametocytes at 2400 nM incubated for 24 hrs by tubulin tracker Oregon Green staining method; outline: as §4
[18] = tested on: Plasmodium falciparum NF54; experiment: Inhibition of tubulin polymerization in […] Plasmodium falciparum NF54 early gametocytes at 2400 nM incubated for 24 hrs by tubulin tracker Oregon Green staining method; outline: as §4
[19] = Cmax in Balb/c mouse at 10 mg/kg, po measured up to 24 hrs by LC-MS/MS analysis; format: ADME, organism-based; parameters: route oral, dose 10 mg/kg, time <=24; details: in vivo
Outline: (§5)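 Male Balb/c mice, not fasted, food and water ad libitum; single oral dose. Tail-vein blood into heparinized tubes at 0.5, 1, 3, 5, 7, 9 and 24 h, stored at −80 °C. Whole blood protein-precipitated with acetonitrile containing internal standard, analyzed by LC−MS/MS (LOQ 2 ng/mL). Parameters by noncompartmental analysis with curve stripping. Mean of three mice per point.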

[20] = Tmax in Balb/c mouse at 10 mg/kg, po measured up to 24 hrs by LC-MS/MS analysis; format: ADME, organism-based; details: in vivo; outline: as §5
[21] = Clearance in Balb/c mouse at 3 mg/kg, iv measured up to 24 hrs by LC-MS/MS analysis; format: ADME, organism-based; details: in vivo
Outline: (§6)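 Intravenous dosing in male Balb/c mice, fed ad libitum. Tail-vein blood sampled into heparinized tubes at 0.17, 0.5, 1, 3, 5, 7, 9 and 24 h, frozen at −80 °C. Blood extracted by acetonitrile protein precipitation with internal standard; LC−MS/MS quantitation, LOQ 2 ng/mL. Noncompartmental analysis based on curve stripping.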

[22] = Volume of distribution in Balb/c mouse at 3 mg/kg, iv measured up to 24 hrs by LC-MS/MS analysis; format: ADME, organism-based; details: in vivo; outline: as §6
[23] = Volume of distribution at steady state in Balb/c mouse at 3 mg/kg, iv measured up to 24 hrs by LC-MS/MS analysis; format: ADME, organism-based; details: in vivo, read-out: Vdss; outline: as §6
[24] = AUC (0 to t) in Balb/c mouse at 3 mg/kg, iv measured up to 24 hrs by LC-MS/MS analysis; format: ADME, organism-based; parameters: dose 3 mg/kg, time <=24; details: in vivo; outline: as §6
[25] = AUC (0 to t) in Balb/c mouse at 10 mg/kg, po measured up to 24 hrs by LC-MS/MS analysis; format: ADME, organism-based; parameters: dose 10 mg/kg, time <=24; details: in vivo; outline: as §5
[26] = Oral bioavailability in Balb/c mouse at 10 mg/kg measured up to 24 hrs by LC-MS/MS analysis; format: ADME, organism-based; details: in vivo; outline: as §5
[27] = Inhibition of tubulin polymerization in asexual blood stage Plasmodium falciparum NF54

| SMILES | IC50 (Plasmodium falciparum [1]) [µM] | IC50 (Plasmodium falciparum [2]) [µM] | Ratio IC50 [3] | inhibition at 5 µM (Plasmodium falciparum [4]) [%] | inhibition at 1 µM (Plasmodium falciparum [5]) [%] | inhibition at 5 µM (Plasmodium falciparum [6]) [%] | inhibition at 1 µM (Plasmodium falciparum [7]) [%] | IC50 (CHO) [µM] | selectivity ratio at 72 h [8] | remaining at 0.5 h, 1 µM [9] [%] | remaining at 0.5 h, 1 µM [10] [%] | remaining at 0.5 h, 1 µM [11] [%] | solubility kinetic at 24 h [12] [µM] | Activity (Plasmodium berghei) [%] | Activity (Hemozoin [13]) | IC50 (Hemozoin [14]) [µM] | also measured |
| --- | --- | --- | --- | --- | --- | --- | --- | --- | --- | --- | --- | --- | --- | --- | --- | --- | --- |
| CCNCc1cc(Cl)cc(Nc2nc3ccccc3[nH]2)c1O | 0.3 | 0.88 | 2.93 | 23 | 0 | 31 | 0 | > 50 | > 166 | 97 | 98 | 93 | 200 (≈ 63.4 µg/mL) | <40 | Active | 12.7 | inhibition [15]: Active; inhibition [16]: inactive; inhibition [17]: Active; inhibition [18]: Active |
| CCNCc1cc(Cl)cc(Nc2nc3cc(F)c(F)cc3[nH]2)c1O | 0.25 | 0.78 | 3.12 | 35 | 0 | 0 | 0 | > 50 | > 200 | 98 | > 99 | > 99 | 12 (≈ 4.23 µg/mL) | <40 | Active | 7.15 | Cmax [19]: 26 nM; Tmax [20]: 42 min; clearance [21]: 151 mL/min/kg; Vd [22]: 96 L/kg; Vd [23]: 58 L/kg; AUCt [24]: 65 µmol·min/L; AUCt [25]: 11 µmol·min/L; bioavailability [26]: 5% |
| COC(=O)Nc1nc2cc(C(=O)c3cccs3)ccc2[nH]1 [NOCODAZOLE] |  |  |  |  |  |  |  |  |  |  |  |  |  |  |  |  | IC50 [27]: 17 µM |
